Source: ChEMBL document CHEMBL1138278, “Aromatic amide derivatives of 5,6-dimethoxy-2,3-dihydro-1H-inden(-1-yl)acetic acid as anti-inflammatory agents free of ulcerogenic liability” (Bioorg Med Chem Lett, 2007)

Experiments:
[1] = system: Rattus norvegicus; test: Antiinflammatory activity in Wistar rat assessed as inhibition of carrageenan-induced paw edema at 100 mg/kg, after 1 hr; format: functional
Procedure, shortened: (§1)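 Male Wistar rats (170 ± 20 g) dosed orally: test agents at 100 mg/kg, reference at 10 mg/kg. One hour later, 0.1 ml of 1% carrageenan injected subplantar into the right hind paw.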

[2] = system: Rattus norvegicus; test: Antiinflammatory activity in Wistar rat assessed as inhibition of carrageenan-induced paw edema at 100 mg/kg, after 2 hrs; format: functional; procedure, shortened: as §1
[3] = system: Rattus norvegicus; test: Antiinflammatory activity in Wistar rat assessed as inhibition of carrageenan-induced paw edema at 100 mg/kg, after 3 hrs; format: functional; procedure, shortened: as §1
[4] = system: Rattus norvegicus; test: Antiinflammatory activity in Wistar rat assessed as inhibition of carrageenan-induced paw edema at 100 mg/kg, after 6 hrs; format: functional; procedure, shortened: as §1
[5] = system: Mus musculus; test: Analgesic activity in Swiss Albino mouse assessed as number of acetic acid-induced writhing at 100 mg/kg, po after 1 hr relative to control; format: functional
Procedure, shortened: (§2)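 Mice dosed orally; one hour later injected i.p. with 1% v/v acetic acid at 0.1 ml/10 g. Writhings counted over 15 min, starting five minutes after injection. Means ± SEM, n = 6; p < 0.05 versus control group.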

[6] = system: Rattus norvegicus; test: Antiinflammatory activity in Wistar rat assessed as inhibition of carrageenan-induced paw edema at 100 mg/kg, after 24 hrs; format: functional; procedure, shortened: as §1
[7] = system: Mus musculus; test: Analgesic activity in Swiss Albino mouse assessed as inhibition of acetic acid-induced writhing responses at 100 mg/kg, po after 1 hr; format: functional; procedure, shortened: as §2
[8] = system: Rattus norvegicus; test: Antiinflammatory activity in Wistar rat assessed as inhibition of carrageenan-induced paw edema at 100 mg/kg, after 4 hrs; format: functional; procedure, shortened: as §1
[9] = system: Rattus norvegicus; test: Antipyretic activity against LPS-induced pyresis in Wistar rat assessed as change in rectal temperature at 100 mg/kg, po after 7 hrs; format: functional
Procedure, shortened: (§3)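 Male Wistar rats (170 ± 20 g) dosed orally: test agents at 100 mg/kg, indomethacin and aspirin at 10 mg/kg and 100 mg/kg. Half an hour later, LPS in apyrogenic saline given at 100 µg/kg i.p. Rectal temperature taken by telethermometer probe immediately before LPS and hourly from 1 to 7 h after. Change in temperature reported; means ± SEM, n = 6.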

[10] = system: Rattus norvegicus; test: Antipyretic activity against LPS-induced pyresis in Wistar rat assessed as change in rectal temperature at 100 mg/kg, po after 4 hrs; format: functional; procedure, shortened: as §3
[11] = system: Rattus norvegicus; test: Antipyretic activity against LPS-induced pyresis in Wistar rat assessed as change in rectal temperature at 100 mg/kg, po after 5 hrs; format: functional; procedure, shortened: as §3
[12] = system: Rattus norvegicus; test: Antipyretic activity against LPS-induced pyresis in Wistar rat assessed as change in rectal temperature at 100 mg/kg, po after 3 hrs; format: functional; procedure, shortened: as §3
[13] = system: Rattus norvegicus; test: Antipyretic activity against LPS-induced pyresis in Wistar rat assessed as change in rectal temperature at 100 mg/kg, po after 2 hrs; format: functional; procedure, shortened: as §3
[14] = system: Rattus norvegicus; test: Antipyretic activity against LPS-induced pyresis in Wistar rat assessed as change in rectal temperature at 100 mg/kg, po after 6 hrs; format: functional; procedure, shortened: as §3
[15] = system: Rattus norvegicus; test: Antipyretic activity against LPS-induced pyresis in Wistar rat assessed as change in rectal temperature at 100 mg/kg, po after 1 hr; format: functional; procedure, shortened: as §3
[16] = system: Rattus norvegicus; test: Toxicity in 24 hrs fasted Wistar rat assessed as ulcer index at 100 mg/kg, po after 14 days; format: organism-based; design: dose 100 mg/kg, route oral; details: in vivo, 336 h
Procedure, shortened: (§4)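 Male Wistar rats (175 ± 25 g) fasted 24 h and dosed orally. Acute arm: test agents at 100 mg/kg, indomethacin at 30 mg/kg; rats killed after 6 h, stomachs opened along the greater curvature and scored for ulcers. Chronic arm: 14-day dosing, stomachs examined post mortem at the end of the arthritis study. Ulcer index means ± SEM, n = 4.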

[17] = system: Rattus norvegicus; test: Antiarthritic activity against adjuvant-induced arthritis in Wistar rat assessed as inhibition of paw edema at 100 mg/kg, po on day 3; format: functional; details: 72 h
Procedure, shortened: (§5)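 Male Wistar rats (160 ± 10 g) dosed orally once daily for 14 days, from the day before injecting 0.1 ml Freund's complete adjuvant into the subplantar surface of the right hind paw. Paw swelling, including the uninjected left paw, and body weight recorded. Means ± SEM, n = 6; p < 0.05 versus control.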

[18] = system: Rattus norvegicus; test: Antiarthritic activity against adjuvant-induced arthritis in Wistar rat assessed as weight change at 100 mg/kg, po; format: functional; procedure, shortened: as §5
[19] = system: Rattus norvegicus; test: Antiarthritic activity against adjuvant-induced arthritis in Wistar rat assessed as inhibition of paw edema at 100 mg/kg, po on day 8; format: functional; details: 192 h; procedure, shortened: as §5
[20] = system: Rattus norvegicus; test: Toxicity in 24 hrs fasted Wistar rat assessed as ulcer index at 100 mg/kg, po after 6 hrs; format: organism-based; design: dose 100 mg/kg, route oral; details: in vivo; procedure, shortened: as §4
[21] = system: Rattus norvegicus; test: Antiarthritic activity against adjuvant-induced arthritis in Wistar rat assessed as inhibition of paw edema at 100 mg/kg, po on day 13; format: functional; details: 312 h; procedure, shortened: as §5
[22] = system: Rattus norvegicus; test: Antipyretic activity against LPS-induced pyresis in Wistar rat assessed as change in rectal temperature at 10 mg/kg, po after 5 hrs; format: functional; procedure, shortened: as §3
[23] = system: Rattus norvegicus; test: Antipyretic activity against LPS-induced pyresis in Wistar rat assessed as change in rectal temperature at 10 mg/kg, po after 1 hr; format: functional; procedure, shortened: as §3
[24] = system: Rattus norvegicus; test: Antipyretic activity against LPS-induced pyresis in Wistar rat assessed as change in rectal temperature at 100 mg/kg, po after 2 hrs
[25] = system: Rattus norvegicus; test: Antipyretic activity against LPS-induced pyresis in Wistar rat assessed as change in rectal temperature at 100 mg/kg, po after 6 hrs
[26] = system: Rattus norvegicus; test: Antipyretic activity against LPS-induced pyresis in Wistar rat assessed as change in rectal temperature at 100 mg/kg, po after 7 hrs
[27] = system: Rattus norvegicus; test: Antipyretic activity against LPS-induced pyresis in Wistar rat assessed as change in rectal temperature at 10 mg/kg, po after 3 hrs; format: functional; procedure, shortened: as §3
[28] = system: Rattus norvegicus; test: Antipyretic activity against LPS-induced pyresis in Wistar rat assessed as change in rectal temperature at 10 mg/kg, po after 4 hrs; format: functional; procedure, shortened: as §3
[29] = system: Mus musculus; test: Analgesic activity in Swiss Albino mouse assessed as inhibition of acetic acid-induced writhing responses at 10 mg/kg, po after 1 hr; format: functional; procedure, shortened: as §2
[30] = system: Mus musculus; test: Analgesic activity in Swiss Albino mouse assessed as number of acetic acid-induced writhing at 100 mg/kg, po after 1 hr relative to control

SMILES	inhibition in vivo at 100 mg/kg [1] [%]	inhibition in vivo at 100 mg/kg [2] [%]	inhibition in vivo at 100 mg/kg [3] [%]	inhibition in vivo at 100 mg/kg [4] [%]	Activity [5]	inhibition in vivo at 100 mg/kg [6] [%]	inhibition in vivo at 100 mg/kg [7] [%]	inhibition in vivo at 100 mg/kg [8] [%]	also measured
COc1cc2c(cc1OC)C(CC(=O)Nc1ccccn1)CC2 (stereo not given)	25	32	30.4	29.6	18	33.3	48	29.7	
COc1cc2c(cc1OC)C(CC(=O)Nc1cccnc1)CC2 (stereo not given)	25	30	33.3	35.2	10.17	36.7	70.7	34.4	
COc1cc2c(cc1OC)C(CC(=O)Nc1ccccc1)CC2 (stereo not given)	31.2	32	36.2	38.9	19.83	30	42.8	37.5	
COc1ccc(NC(=O)CC2CCc3cc(OC)c(OC)cc32)cc1 (stereo not given)	34.4	18	26.1	29.6	14.33	40	58.7	27.3	Activity [9]: 0.43 °C; Activity [10]: -0.15 °C; Activity [11]: 0.14 °C; Activity [12]: -0.66 °C; Activity [13]: -1.84 °C; Activity [14]: 0.26 °C; Activity [15]: -0.12 °C
COc1cc2c(cc1OC)C(CC(=O)Nc1ccc(NC(C)=O)cc1)CC2 (stereo not given)	25	18	23.2	24.1	24	33.3	30.8	22.7	
COc1cc2c(cc1OC)C(CC(=O)Nc1ccccc1C)CC2 (stereo not given)	21.9	18	26.1	25.9	24.3	23.3	30	25	
COc1cc2c(cc1OC)C(CC(=O)Nc1cccc(Cl)c1)CC2 (stereo not given)	31.2	28	24.6	38.9	16.83	63.3	51.5	25.8	UI [16]: 0; inhibition in vivo at 100 mg/kg [17]: 37.5%; Activity [9]: 0.42 °C; Activity [18]: 7.21 g; inhibition in vivo at 100 mg/kg [19]: 25.8%; Activity [10]: 0.05 °C; Activity [11]: 0.23 °C; UI [20]: 0; inhibition in vivo at 100 mg/kg [21]: 35.7%; Activity [12]: -0.24 °C; Activity [13]: -1.62 °C; Activity [14]: 0.44 °C; Activity [15]: -0.35 °C
COc1cc2c(cc1OC)C(CC(=O)Nc1ccc(C)cc1)CC2 (stereo not given)	34.4	26	34.8	37	20.33	30	41.4	32.8	UI [20]: 0
COc1cc2c(cc1OC)C(CC(=O)Nc1ccc([N+](=O)[O-])cc1)CC2 (stereo not given)	37.5	36	37.7	37	15.33	43.3	55.8	37.5	inhibition in vivo at 100 mg/kg [17]: 27.2%; Activity [18]: 4.01 g; inhibition in vivo at 100 mg/kg [19]: 17.7%; UI [20]: 0; inhibition in vivo at 100 mg/kg [21]: 10.8%
COc1cc2c(cc1OC)C(CC(=O)Nc1ccc(Br)cc1)CC2 (stereo not given)	50	40	43.5	46.3	21.67	66.7	37.5	40.6	
COc1cc2c(cc1OC)C(CC(=O)Nc1ccncc1)CC2 (stereo not given)	42.2	44	42	46.3	13.83	46.7	60.1	45.3	inhibition in vivo at 100 mg/kg [17]: 17%; Activity [9]: 0.42 °C; Activity [18]: 4.25 g; inhibition in vivo at 100 mg/kg [19]: 11.1%; Activity [10]: 0.13 °C; Activity [11]: 0.35 °C; inhibition in vivo at 100 mg/kg [21]: 19.7%; Activity [12]: -0.87 °C; Activity [13]: -2.23 °C; Activity [14]: 0.74 °C; Activity [15]: -0.11 °C
COc1cc2c(cc1OC)C(CC(=O)O)CC2 (stereo not given)	18.8	24	27.5	20.4	19.41	26.7	44	23.9	
COc1ccccc1NC(=O)CC1CCc2cc(OC)c(OC)cc21 (stereo not given)	28.1	16	21.7	24.1	26.17	30	24.5	23.4	
COc1cc2c(cc1OC)C(CC(=O)Nc1cccc(C)c1)CC2 (stereo not given)	37.5	29	37.7	38	15.83	41.7	54.3	40.6	UI [16]: 0; inhibition in vivo at 100 mg/kg [17]: 16.5%; Activity [9]: 0.82 °C; Activity [18]: 4.56 g; inhibition in vivo at 100 mg/kg [19]: 19.2%; Activity [10]: 0.22 °C; Activity [11]: 0.46 °C; inhibition in vivo at 100 mg/kg [21]: 20.7%; Activity [12]: -0.51 °C; Activity [13]: -1.34 °C; Activity [14]: 0.71 °C; Activity [15]: -0.19 °C
CC(=O)Oc1ccccc1C(=O)O [ASPIRIN]									Activity [22]: 0.2 °C; Activity [23]: -0.43 °C; Activity [24]: -1.45 °C; Activity [25]: 0.25 °C; Activity [26]: 0.31 °C; Activity [27]: -0.51 °C; Activity [28]: 0.11 °C; inhibition in vivo at 10 mg/kg [29]: 61.5%; Activity [30]: 13.33
